Sampled rows, rich in hits. Any-hit rate of the full collection: about 9.2%.
ERb coact inh – inhibitors of ERβ-SRC1 coactivator interaction, primary screen, biochemical, TR-FRET, ERβ LBD, SRC-1 peptide; actives 1.3% (n = 86,000); Estrogen receptor beta (Homo sapiens), Q92731; TR-FRET ER-beta LBD / SRC1-Cy5 peptide binding; receptor agonist-loaded with 1 µM estradiol; inhibition, % at 25.6 µM;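 active = compounds whose percent inhibition of the receptor-coactivator binding signal exceeds about 50% in the single-dose screen, limit read from the data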;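 also: 0% = receptor plus peptide wells without compound and 100% = peptide-only wells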
ERa SRC1 inh – ERα–SRC-1 coactivator interaction inhibitors, primary screen, biochemical, TR-FRET, ERα LBD, estradiol-bound; actives 1.7% (n = 86,000); TR-FRET ER-alpha LBD / SRC-1 peptide; inhibition, % at 25.6 µM; Estrogen receptor (Homo sapiens), P03372; in the data active = inhibition above about 50%;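 also: 0% = receptor plus peptide control and 100% = peptide only without receptor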
Target sequence (P03372 whole entry, looked up, the tested form may be a part): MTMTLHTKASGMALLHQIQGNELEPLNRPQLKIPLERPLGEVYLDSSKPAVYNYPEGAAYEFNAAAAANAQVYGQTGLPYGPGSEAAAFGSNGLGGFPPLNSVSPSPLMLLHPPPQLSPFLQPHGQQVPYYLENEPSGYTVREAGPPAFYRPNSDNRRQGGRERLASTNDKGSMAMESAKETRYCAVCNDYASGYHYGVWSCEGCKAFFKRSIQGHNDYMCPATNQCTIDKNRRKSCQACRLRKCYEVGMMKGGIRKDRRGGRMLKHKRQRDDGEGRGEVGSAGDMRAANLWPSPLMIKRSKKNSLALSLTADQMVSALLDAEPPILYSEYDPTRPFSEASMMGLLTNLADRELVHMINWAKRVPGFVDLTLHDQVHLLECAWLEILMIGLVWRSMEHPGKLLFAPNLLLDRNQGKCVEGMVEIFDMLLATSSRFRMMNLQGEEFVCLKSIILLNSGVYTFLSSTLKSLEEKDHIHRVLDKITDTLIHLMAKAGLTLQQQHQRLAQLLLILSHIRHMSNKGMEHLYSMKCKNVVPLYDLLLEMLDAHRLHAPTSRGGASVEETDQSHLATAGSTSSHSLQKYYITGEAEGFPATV
ERa coact pot – enhancers of ERα–SRC-1 coactivator binding, primary screen, biochemical, TR-FRET, ERα LBD, low estradiol. Estrogen receptor (Homo sapiens), P03372. TR-FRET ERalpha-LBD/SRC-Cy5 coactivator binding, 2 h; 100 = basal binding, no effect. coactivator binding (% of control), % at 25.6 µM. actives 1.3% (n = 86,000). AID 639, 2007; in the data active = activity above about 200%;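 also: binding measured in presence of low estradiol as agonist stimulus; 0% = peptide alone without receptor and 100% = receptor with peptide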
H69AR growth 86K – proliferation blockers of H69AR lung cancer cells, primary screen, cell-based, human, 86K library. viability, % at 10 µM. AID 598, 2007. actives 6% (n = 85,000). H69AR lung tumor viability, ATP luminescence, 72 h; stronger effect = lower value;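 active = viability at or below 40%; inactive = viability above 40%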;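 also: multidrug resistant small cell line overexpressing MRP-1 efflux transporter; 100% = mean luminescence of untreated control wells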
HUVEC inhibit – inhibitors of HUVEC proliferation, primary screen, cell-based, 384-well. actives 1.1% (n = 86,000). CellTiter-Glo luminescence, 72 h; stronger effect = lower value. viability, % at 10 µM (by protocol). AID 648, 2007;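 active = viability at or below 30%; inactive = viability above 30%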;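 also: 100% = median luminescence of DMSO-only cell control wells on each plate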
Lung fibro prol – antiproliferative effect on LL 47 fibroblasts – human, LL 47 cells, CellTiter-Glo luminescence, primary screen; LL 47 human lung fibroblast viability, ATP luminescence; stronger effect = lower value; viability, % at 10 µM; actives 1.1% (n = 85,000); AID 719, 2007;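 active = viability at or below 50% in the single dose screen; inactive = viability above 50%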;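 also: compound exposure lasted 72 h before the ATP readout; 100% = median luminescence of untreated cell-only wells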
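test system = LL 47 human lung fibroblasts | amount = 1,150 fibroblasts seeded per well | medium = 15% FBS in IMEM | times = overnight cell rest, 72 h compound treatment at 37 °C | measured by = CellTiter-Glo luminescence measuring cellular ATP | read-out = viability percentage against median untreated-cell control | benchmarks = cell-only wells, no compound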
* marks the source's active call; other numbers are inactive results; [ ] = dose if it differs, or a comment.

For CCN1CCN(c2ccc(-n3c(C)nc4c(cnn4-c4ccccc4Cl)c3=O)cc2)CC1 the results were ERb coact inh 17, ERa SRC1 inh 10, ERa coact pot 92, H69AR growth 86K 87, HUVEC inhibit 101 and Lung fibro prol 98.
`CCOC(=O)c1cc2c(=O)n3cccc(C)c3nc2n(Cc2ccco2)c1=NC(=O)c1cccnc1` gave ERb coact inh 58*[fluorescence artefact?], ERa SRC1 inh 55*[fluorescence artefact?], ERa coact pot 64, H69AR growth 86K 99, HUVEC inhibit 78 and Lung fibro prol 93.
Screening CCCn1c(=O)c2ccccc2n2c(SCCOc3ccccc3)nnc12 returned ERb coact inh -2, ERa SRC1 inh -7, ERa coact pot 84, H69AR growth 86K 100, HUVEC inhibit 91 and Lung fibro prol 96.
`COCCn1c(CN2CCN(c3ccccc3F)CC2)nc2c1c(=O)n(C)c(=O)n2C` gave ERb coact inh -1, ERa SRC1 inh -7, ERa coact pot 95, H69AR growth 86K 103, HUVEC inhibit 103 and Lung fibro prol 96.
COc1ccc2nc(NC(=O)CCc3nc(-c4ccccc4F)no3)sc2c1 was read as ERb coact inh 48, ERa SRC1 inh 34, ERa coact pot 204*, H69AR growth 86K 80, HUVEC inhibit 89 and Lung fibro prol 97.
`Cc1nnc2sc(-c3ccc(NC(=O)c4ccc(-c5ccc(Cl)cc5Cl)o4)cc3)nn12` gave ERb coact inh 49, ERa SRC1 inh 70*, ERa coact pot 110, H69AR growth 86K 8.2*, HUVEC inhibit 28* and Lung fibro prol 59.
COc1ccc(CN2CCN(c3ccccn3)CC2)c(OC)c1 was read as ERb coact inh -8, ERa SRC1 inh -1, ERa coact pot 106, H69AR growth 86K 96, HUVEC inhibit 89 and Lung fibro prol 102.
Screening COC(=O)C1=C(C)OC(N)=C(C#N)C1c1c(C)nn(-c2ccccc2)c1Cl (configuration not stated) returned ERb coact inh -31, ERa SRC1 inh -34, ERa coact pot 89, H69AR growth 86K 39*, HUVEC inhibit 66 and Lung fibro prol 87.
O=C(Nc1nc2ccccc2[nH]1)c1ccccc1 was read as ERb coact inh -5, ERa SRC1 inh -2, ERa coact pot 107, H69AR growth 86K 32*, HUVEC inhibit 68 and Lung fibro prol 68.
For CCN1C=CC(=C2C(=O)c3ccccc3C2=O)C=C1 the results were ERb coact inh -6, ERa SRC1 inh -10, ERa coact pot 101, H69AR growth 86K 27*, HUVEC inhibit 61 and Lung fibro prol 69.
Screening Cc1c(C(=O)OCCOc2ccccc2)[nH]c2c1C(=O)CCC2 returned ERb coact inh -3, ERa SRC1 inh 2, ERa coact pot 115, H69AR growth 86K 79, HUVEC inhibit 78 and Lung fibro prol 91.
For Cc1ccc(NC(=O)C2CCN(S(=O)(=O)c3c(C)n[nH]c3C)CC2)nc1 the results were ERb coact inh -25, ERa SRC1 inh -23, ERa coact pot 109, H69AR growth 86K 97, HUVEC inhibit 96 and Lung fibro prol 99.
`Cc1cccc(Cn2nnc3c2C(=O)c2ccccc2C3=O)c1` gave ERb coact inh 12, ERa SRC1 inh 18, ERa coact pot 95, H69AR growth 86K 13*, HUVEC inhibit 3.4* and Lung fibro prol 70.
Screening COc1ccc(C(=O)Nc2sc3c(c2C(=O)NCc2ccco2)CCCC3)cc1OC returned ERb coact inh 11, ERa SRC1 inh 10, ERa coact pot 228*, H69AR growth 86K 36*, HUVEC inhibit 67 and Lung fibro prol 86.
`Cc1cc(C)c(S(=O)(=O)c2ccccc2)c(OC(=O)c2cc(F)c(F)cc2Cl)n1` gave ERb coact inh 24, ERa SRC1 inh 37, ERa coact pot 45, H69AR growth 86K 87, HUVEC inhibit 68 and Lung fibro prol 91.

From PubChem BioAssay
